# Measured values from article PMC4080709 (Science translational medicine, 2014).
# What was measured:
# [1] = target: MeV polymerase complex (Measles virus, UniProt P12576); experiment: minigenome luciferase replicon reporter assay, MeV; assay type: cell-based; conditions: 10 µM highest
# [2] = system: established human and animal cell lines and primary human PBMCs; experiment: CytoTox96 non-radioactive cytotoxicity assay; assay type: cell-based
# Summary of the method: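 CytoTox96 non-radioactive cytotoxicity assay; highest concentration tested 75 µM. Signal normalised to vehicle controls as %-toxicity = 100-((specific_490nm)/([…])*100). CC₅₀ derived from the mean of four replicates. Compound dissolved in DMSO. Cell lines kept at 37°C, 5% CO₂ in DMEM with 7.5% FBS.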
# [3] = single-dose oral PK study in ferrets; assay type: in vivo; conditions: ferret, single-dose p.o. 50 mg/kg
# Summary of the method: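 Ferrets given a single oral dose of 50 mg/kg in PEG-200/0.5% methylcellulose (10/90) at time zero, with blood sampled at set time points afterwards. Plasma prepared from heparinised blood. Drug quantified by internal-standard, reversed-phase isocratic HPLC with positive-ion electrospray LC/MS/MS. PK parameters estimated by modelling software.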
# [4] = cited from earlier work
# [5] = system: CDV-5804PeH; experiment: oral efficacy in ferrets infected intranasally with lethal CDV-5804PeH; assay type: in vivo, ferret
# Summary of the method: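 Male and female adult European ferrets without CDV immunity, infected intranasally with 1×10⁵ TCID₅₀ CDV-5804PeH per animal (~10 LD₅₀). Dosing by gastric gavage at 50 mg/kg b.i.d. in PEG200/0.5% methylcellulose (10/90). Post-exposure arm starts 3 days post-infection and runs 14 days; controls receive vehicle. Daily clinical observation. Blood and weights taken days 0, 3, 7, 10, 14, then weekly. Survival analysed by log-rank (Mantel-Cox) test.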
# [6] = system: CDV-5804PeH recombinants harboring L resistance mutations; experiment: dose-response inhibition of resistant CDV-5804PeH recombinants; assay type: cell-based, canine distemper virus
# Summary of the method: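 Candidate L resistance mutations introduced singly into the CDV-5804PeH background by site-directed mutagenesis. Recombinants recovered, and mutations confirmed by RT-PCR and cDNA sequencing. Dose-response inhibition measured as cell-associated viral titres (TCID₅₀ on Vero-cSLAM cells), as mean ± SD of at least three independent experiments. Four-parameter variable-slope regression.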
# [7] = system: MeV isolates; experiment: in vitro efficacy testing against a panel of MeV isolates; assay type: cell-based, measles virus
# Summary of the method: (§1)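 Virus yield reduction: cell-associated progeny titred by TCID₅₀. MeV is handled on Vero-hSLAM cells and CDV on Vero-cSLAM cells. Compound in DMSO. EC₅₀ from four-parameter variable-slope non-linear regression, with 95% asymmetric confidence intervals, from at least three independent experiments per virus. SI = CC₅₀/EC₅₀. MeV panel covers seven endemic genotypes; CDV strains are recombinant 5804PeH and Snyder Hill.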
# [8] = target: CDV polymerase complex (Canine distemper virus, UniProt P24658); experiment: minigenome luciferase replicon reporter assay, CDV; assay type: cell-based; conditions: 10 µM highest
# [9] = target: RSV polymerase complex (Human respiratory syncytial virus A, UniProt P28887); experiment: minigenome luciferase replicon reporter assay, RSV; assay type: cell-based; conditions: 10 µM highest
# Sequence of RSV polymerase complex (P28887 whole entry, one chain of several): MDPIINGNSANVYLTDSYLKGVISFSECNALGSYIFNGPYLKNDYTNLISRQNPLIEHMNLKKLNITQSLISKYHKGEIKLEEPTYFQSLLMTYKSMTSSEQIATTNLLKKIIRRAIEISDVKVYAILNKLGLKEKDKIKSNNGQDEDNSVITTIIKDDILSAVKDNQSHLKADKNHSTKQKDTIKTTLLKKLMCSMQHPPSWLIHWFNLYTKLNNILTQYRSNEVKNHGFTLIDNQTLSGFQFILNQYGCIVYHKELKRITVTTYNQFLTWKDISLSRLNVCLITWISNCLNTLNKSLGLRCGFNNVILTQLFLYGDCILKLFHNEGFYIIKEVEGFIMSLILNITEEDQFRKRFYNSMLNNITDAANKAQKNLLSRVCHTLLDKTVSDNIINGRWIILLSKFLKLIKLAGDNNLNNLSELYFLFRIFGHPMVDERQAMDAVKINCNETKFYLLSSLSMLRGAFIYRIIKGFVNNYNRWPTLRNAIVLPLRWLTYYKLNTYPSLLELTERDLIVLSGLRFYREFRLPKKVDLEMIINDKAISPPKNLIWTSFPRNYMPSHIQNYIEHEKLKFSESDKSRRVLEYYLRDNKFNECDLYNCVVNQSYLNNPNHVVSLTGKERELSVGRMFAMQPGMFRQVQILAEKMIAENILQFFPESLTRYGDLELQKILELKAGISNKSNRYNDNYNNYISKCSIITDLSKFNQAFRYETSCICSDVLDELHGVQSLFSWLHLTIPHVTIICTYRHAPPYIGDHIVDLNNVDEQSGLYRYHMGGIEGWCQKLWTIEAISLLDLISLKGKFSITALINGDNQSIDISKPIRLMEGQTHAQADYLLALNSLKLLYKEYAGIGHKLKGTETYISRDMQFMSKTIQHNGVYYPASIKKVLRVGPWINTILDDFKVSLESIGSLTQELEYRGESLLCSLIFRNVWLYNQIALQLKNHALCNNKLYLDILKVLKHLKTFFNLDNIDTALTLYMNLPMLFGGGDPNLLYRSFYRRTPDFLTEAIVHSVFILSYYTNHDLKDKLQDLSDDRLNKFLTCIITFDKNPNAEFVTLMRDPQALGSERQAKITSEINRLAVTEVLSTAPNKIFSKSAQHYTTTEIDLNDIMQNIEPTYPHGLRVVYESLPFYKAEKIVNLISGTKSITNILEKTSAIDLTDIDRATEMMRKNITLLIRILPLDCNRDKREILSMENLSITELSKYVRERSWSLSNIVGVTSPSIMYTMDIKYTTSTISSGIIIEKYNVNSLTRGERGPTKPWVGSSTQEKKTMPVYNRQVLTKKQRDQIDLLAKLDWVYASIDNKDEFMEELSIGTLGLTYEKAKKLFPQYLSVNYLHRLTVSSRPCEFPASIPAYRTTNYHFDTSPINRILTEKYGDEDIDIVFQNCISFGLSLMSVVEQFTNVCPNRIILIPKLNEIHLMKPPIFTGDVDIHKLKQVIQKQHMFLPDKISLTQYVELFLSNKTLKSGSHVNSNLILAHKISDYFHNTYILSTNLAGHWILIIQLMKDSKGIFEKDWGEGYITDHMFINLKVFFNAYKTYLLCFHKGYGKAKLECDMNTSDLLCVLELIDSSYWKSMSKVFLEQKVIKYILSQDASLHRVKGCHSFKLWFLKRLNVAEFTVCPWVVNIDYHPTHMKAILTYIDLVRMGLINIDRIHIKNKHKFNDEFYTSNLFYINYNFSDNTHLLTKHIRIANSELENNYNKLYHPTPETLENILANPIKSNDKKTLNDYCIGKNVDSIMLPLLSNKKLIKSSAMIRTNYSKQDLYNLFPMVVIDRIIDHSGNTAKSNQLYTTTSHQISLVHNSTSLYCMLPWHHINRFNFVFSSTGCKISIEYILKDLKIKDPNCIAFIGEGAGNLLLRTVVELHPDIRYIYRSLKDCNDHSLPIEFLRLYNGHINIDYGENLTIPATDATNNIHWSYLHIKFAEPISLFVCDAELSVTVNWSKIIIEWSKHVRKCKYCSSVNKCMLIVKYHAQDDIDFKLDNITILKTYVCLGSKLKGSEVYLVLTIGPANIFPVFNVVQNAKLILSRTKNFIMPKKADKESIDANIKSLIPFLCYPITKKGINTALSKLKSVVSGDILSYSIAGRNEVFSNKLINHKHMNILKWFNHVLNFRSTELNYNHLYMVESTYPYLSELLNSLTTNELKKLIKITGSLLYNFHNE
# [10] = system: CDV-5804PeH and Snyder Hill isolate; experiment: in vitro efficacy testing against pathogenic CDV strains; assay type: cell-based, canine distemper virus; conditions: recombinant CDV-5804PeH and neuroadapted Snyder Hill isolate
# Summary of the method: as §1
# [11] = serum protein binding; assay type: in vitro ADME
# [12] = shelf-stability at ambient temperature; assay type: physicochemical
# [13] = rat model; cited from earlier work
# Sequence of MeV polymerase complex (P12576 whole entry): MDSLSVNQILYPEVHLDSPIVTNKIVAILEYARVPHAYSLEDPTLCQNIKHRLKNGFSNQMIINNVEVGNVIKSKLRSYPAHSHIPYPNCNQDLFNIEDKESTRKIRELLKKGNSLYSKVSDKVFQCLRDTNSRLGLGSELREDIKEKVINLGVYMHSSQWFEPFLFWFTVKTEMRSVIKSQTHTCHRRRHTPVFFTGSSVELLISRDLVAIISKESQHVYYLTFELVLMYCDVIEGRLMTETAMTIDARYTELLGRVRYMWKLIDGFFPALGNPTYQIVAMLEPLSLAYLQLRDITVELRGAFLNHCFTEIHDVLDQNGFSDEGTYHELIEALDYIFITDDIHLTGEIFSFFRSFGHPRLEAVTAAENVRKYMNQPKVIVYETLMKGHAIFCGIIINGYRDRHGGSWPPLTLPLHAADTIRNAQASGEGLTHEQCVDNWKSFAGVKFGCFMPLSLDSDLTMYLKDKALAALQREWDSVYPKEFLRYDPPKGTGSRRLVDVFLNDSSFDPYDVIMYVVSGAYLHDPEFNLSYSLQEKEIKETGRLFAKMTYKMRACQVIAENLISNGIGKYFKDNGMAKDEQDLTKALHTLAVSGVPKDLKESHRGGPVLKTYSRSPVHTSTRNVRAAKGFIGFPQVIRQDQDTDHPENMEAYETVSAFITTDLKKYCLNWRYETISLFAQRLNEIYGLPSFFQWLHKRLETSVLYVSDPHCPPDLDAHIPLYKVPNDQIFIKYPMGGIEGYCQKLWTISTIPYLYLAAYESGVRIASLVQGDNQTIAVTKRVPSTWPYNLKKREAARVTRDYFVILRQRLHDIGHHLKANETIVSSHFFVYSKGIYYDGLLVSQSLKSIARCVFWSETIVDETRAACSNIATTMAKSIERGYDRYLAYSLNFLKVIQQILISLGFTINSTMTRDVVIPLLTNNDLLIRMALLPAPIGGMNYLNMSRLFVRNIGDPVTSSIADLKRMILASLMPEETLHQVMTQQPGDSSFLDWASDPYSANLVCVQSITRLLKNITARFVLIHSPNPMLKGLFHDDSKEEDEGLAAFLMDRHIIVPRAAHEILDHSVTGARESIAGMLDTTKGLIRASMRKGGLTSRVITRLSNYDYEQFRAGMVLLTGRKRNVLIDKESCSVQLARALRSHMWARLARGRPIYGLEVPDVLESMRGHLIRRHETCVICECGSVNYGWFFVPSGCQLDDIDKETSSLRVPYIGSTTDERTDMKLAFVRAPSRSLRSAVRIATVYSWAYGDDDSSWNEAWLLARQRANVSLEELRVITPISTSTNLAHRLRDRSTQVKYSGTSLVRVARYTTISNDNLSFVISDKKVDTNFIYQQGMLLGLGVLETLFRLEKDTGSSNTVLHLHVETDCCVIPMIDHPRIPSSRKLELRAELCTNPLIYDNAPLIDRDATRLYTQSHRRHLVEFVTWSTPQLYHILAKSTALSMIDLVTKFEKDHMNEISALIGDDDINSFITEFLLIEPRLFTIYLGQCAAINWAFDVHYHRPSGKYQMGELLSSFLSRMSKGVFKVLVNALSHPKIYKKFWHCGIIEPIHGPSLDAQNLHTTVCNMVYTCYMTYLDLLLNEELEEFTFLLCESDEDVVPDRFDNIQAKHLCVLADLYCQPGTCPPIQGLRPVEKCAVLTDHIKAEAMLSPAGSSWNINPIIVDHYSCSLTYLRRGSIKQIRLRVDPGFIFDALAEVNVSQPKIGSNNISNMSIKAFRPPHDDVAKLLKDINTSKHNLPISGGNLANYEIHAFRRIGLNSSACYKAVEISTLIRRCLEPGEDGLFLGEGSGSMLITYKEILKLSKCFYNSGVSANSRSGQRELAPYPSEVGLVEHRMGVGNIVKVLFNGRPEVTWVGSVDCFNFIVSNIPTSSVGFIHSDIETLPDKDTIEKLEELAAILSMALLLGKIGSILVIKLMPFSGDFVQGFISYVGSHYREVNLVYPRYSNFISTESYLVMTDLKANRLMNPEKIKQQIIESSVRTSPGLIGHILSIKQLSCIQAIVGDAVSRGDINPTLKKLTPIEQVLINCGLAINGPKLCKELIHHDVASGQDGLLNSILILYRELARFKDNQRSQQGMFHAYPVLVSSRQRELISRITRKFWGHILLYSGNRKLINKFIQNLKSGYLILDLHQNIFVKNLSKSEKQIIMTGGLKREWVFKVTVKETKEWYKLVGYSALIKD
# Sequence of MeV polymerase complex (P03422 whole entry, further chain): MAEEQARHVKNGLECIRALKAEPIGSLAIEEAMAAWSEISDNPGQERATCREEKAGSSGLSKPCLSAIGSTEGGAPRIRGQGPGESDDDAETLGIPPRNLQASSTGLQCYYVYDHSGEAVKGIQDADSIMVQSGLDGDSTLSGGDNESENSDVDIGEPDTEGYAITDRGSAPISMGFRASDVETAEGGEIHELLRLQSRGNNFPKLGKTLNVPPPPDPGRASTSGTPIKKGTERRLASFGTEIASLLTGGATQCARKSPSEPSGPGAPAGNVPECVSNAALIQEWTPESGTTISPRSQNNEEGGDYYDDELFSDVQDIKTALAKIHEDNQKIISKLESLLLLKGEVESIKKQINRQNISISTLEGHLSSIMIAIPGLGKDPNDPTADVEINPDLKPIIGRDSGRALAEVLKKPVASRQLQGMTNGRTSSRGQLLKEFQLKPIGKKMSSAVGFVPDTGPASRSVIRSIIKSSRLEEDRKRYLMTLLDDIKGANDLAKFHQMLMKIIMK
structure (smiles),measurement,setting,value
Cn1nc(C(F)(F)F)cc1C(=O)Nc1ccc(S(=O)(=O)N2CCCC[C@H]2CCN2CCOCC2)cc1 [ERDRP-0519],inhibition of RdRp (replicon reporter) activity,[1],potently inhibited
same,cytotoxicity,[2],low cytotoxicity
same,peak plasma concentration,[3]; PEG-200/0.5% methylcellulose (10/90),"exceeded 1,500 ng/ml"
same,peak plasma concentration,[3]; converted from ng/ml,approximately 3.5 µM
same,bidirectional membrane permeability,[4],high
same,PBMC responsiveness (PHA-stimulated proliferation),[5]; PET group,only transiently impaired
same,clinical signs of disease,[5]; PET group,remained subclinical
same,humoral response (neutralizing antibodies),[5]; PET group,strong humoral response
same,signs of compound-induced toxicity,"[5]; PET group, 50 mg/kg p.o. b.i.d. for 14 days",not observed signs of compound-induced toxicity
same,prolongation of survival of treated ferrets,[5]; pre-exposure prophylaxis,up to 2 fold
same,animal survival,"[5]; prophylactic dosing, 50 mg/kg p.o. b.i.d. from 24 hours pre-infection",significantly prolonged animal survival
same,interferon induction levels in PBMCs,[5]; prophylactically treated animals,low interferon induction levels
same,clearance of infection,"[5]; therapeutically dosed animals, by day 28 pI",completely cleared the infection
same,increase in EC90 concentration versus standard CDV-5804PeH,[6]; CDV-5804PeH-LG835R,approximately 8 fold
same,increase in EC90 concentration versus standard CDV-5804PeH,[6]; CDV-5804PeH-LH589Y,approximately 8 fold
same,increase in EC90 concentration versus standard CDV-5804PeH,[6]; CDV-5804PeH-LH816L,approximately 8 fold
same,increase in EC90 concentration versus standard CDV-5804PeH,[6]; CDV-5804PeH-LN398D,approximately 2 fold
same,increase in EC90 concentration versus standard CDV-5804PeH,[6]; CDV-5804PeH-LT751I,> 20 fold
same,increase in EC90 concentration versus standard CDV-5804PeH,[6]; CDV-5804PeH-LT776A,> 20 fold
same,"selectivity indices (SI), CC50/EC50",[7]; against all MeV targets analyzed,> 200
same,antiviral potency,[7]; panel of MeV isolates representing clades currently endemic worldwide,nanomolar
same,inhibition of RdRp (replicon reporter) activity,[8],potently inhibited
same,inhibition of RdRp (replicon reporter) activity,[9],not blocked
same,potency reduction against CDV strains relative to MeV,[10],approximately 2 fold
same,serum protein binding,[11],< 95%
same,shelf-stability,[12],exceeded one year without loss of activity
same,oral availability,[13],39%
